VIM-2 inhibitor: inhibitors of Pseudomonas aeruginosa VIM-2 metallo-beta-lactamase; purified VIM-2, nitrocefin hydrolysis, epi-absorbance fluorescence; inhibition, % at 5.6 µM; hit rate 0.89% among 290,000; AID 1527;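 active means inhibition above the mean of all tested compounds plus 3 SD, cutoff set per screening run, cut at about 7.5% in these data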;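 further: red hydrolysis product quenches plate fluorescence so inhibitors raise well fluorescence; 0% = enzyme with DMSO and 100% = DMSO without enzyme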
Mdm2 MdmX PPI: inhibitors of human Mdm2/MdmX interaction | SaOS-2 split-luciferase Mdm2/MdmX complementation, luminescence | inhibition, % at 8 µM | hit rate 3% among 330,000;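 active means inhibition of at least 50% at 8 µM in the primary screen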
Target sequence (O15151 whole entry, looked up): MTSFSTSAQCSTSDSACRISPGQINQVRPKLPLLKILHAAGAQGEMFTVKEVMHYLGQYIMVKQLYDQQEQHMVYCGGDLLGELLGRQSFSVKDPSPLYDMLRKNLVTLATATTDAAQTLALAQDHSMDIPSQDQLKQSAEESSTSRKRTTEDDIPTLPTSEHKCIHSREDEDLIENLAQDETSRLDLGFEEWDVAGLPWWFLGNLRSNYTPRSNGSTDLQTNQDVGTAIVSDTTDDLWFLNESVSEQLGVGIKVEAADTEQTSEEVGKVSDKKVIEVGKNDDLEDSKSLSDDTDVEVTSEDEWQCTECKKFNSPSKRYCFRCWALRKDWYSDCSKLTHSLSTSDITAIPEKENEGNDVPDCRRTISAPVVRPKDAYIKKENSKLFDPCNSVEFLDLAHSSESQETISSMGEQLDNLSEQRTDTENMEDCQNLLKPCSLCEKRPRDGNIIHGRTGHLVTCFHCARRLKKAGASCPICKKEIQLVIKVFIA
Target sequence (Q00987 whole entry, looked up): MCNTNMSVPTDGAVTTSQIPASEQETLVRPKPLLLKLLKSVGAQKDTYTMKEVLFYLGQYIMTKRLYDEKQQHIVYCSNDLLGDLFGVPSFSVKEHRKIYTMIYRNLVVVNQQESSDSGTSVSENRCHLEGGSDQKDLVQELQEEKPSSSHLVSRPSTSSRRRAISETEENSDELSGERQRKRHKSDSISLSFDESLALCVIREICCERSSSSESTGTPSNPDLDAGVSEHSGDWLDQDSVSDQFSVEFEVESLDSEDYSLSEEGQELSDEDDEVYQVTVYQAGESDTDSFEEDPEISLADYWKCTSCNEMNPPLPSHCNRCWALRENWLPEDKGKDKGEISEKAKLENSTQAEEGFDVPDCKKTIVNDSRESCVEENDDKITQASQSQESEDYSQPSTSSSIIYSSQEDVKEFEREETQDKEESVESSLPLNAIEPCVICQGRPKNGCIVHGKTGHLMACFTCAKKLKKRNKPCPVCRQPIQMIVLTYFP
IMP-1 inh: blocks Pseudomonas aeruginosa IMP-1 metallo-beta-lactamase. hit rate 0.45% among 290,000. purified IMP-1, nitrocefin hydrolysis, epi-absorbance fluorescence. inhibition, % at 5.6 µM;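 active means inhibition above the mean plus 3 SD of all compounds in the same screening run, cut at about 4.5% in these data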;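 further: 0% = IMP-1 with DMSO and 100% = DMSO wells lacking enzyme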
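Material – recombinant IMP-1 enzyme, purified · Amount – IMP-1 0.2 nM before substrate addition · Medium – HEPES buffer pH 7.1 with ZnSO4 and Brij 35 · Timing – 25 °C, 15 min preincubation, 25 min reaction · Measured by – plate fluorescence quenching by hydrolysis product, ex 480/em 530 nm · Read-out – percent enzyme inhibition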
aSyn 5UTR inh: 5' untranslated region of α-synuclein, MLPCN primary screen; alpha-synuclein 5'UTR reporter, inhibitor activity; AID 1813; inhibition, % (tested at 7.5 µM); hit rate 0.82% among 300,000; in the data active means inhibition above about 60%; inconclusive means no clear call, values can overlap the other calls;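 further: H4 neuroglioblastoma cells stably carrying SNCA 5'UTR luciferase fusion; 0% = DMSO wells and 100% = positive control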
Jurkat NFkB inh: inhibitors of the PMA/ionomycin-induced NF-kB reporter in Jurkat cells | PMA/ionomycin-induced NF-kB luciferase reporter, luminescence | AID 435003 | hit rate 0.53% among 330,000 | inhibition, % at 4 µM; in the data active means inhibition above about 50%
697 NFkB inh: inhibitors of the PMA/ionomycin-induced NF-kB reporter in 697 B cells; 697 B-cell NF-kB luciferase reporter, 16 h; inhibition, % at 4 µM; hit rate 0.33% among 330,000; AID 435022; in the data active means inhibition above about 35%
Mdm2 MdmX conf: human Mdm2/MdmX binding inhibition, confirmed | shares compounds with Mdm2 MdmX PPI | luminescent assay | inhibition, % at 8 µM | hit rate 55% among 10,000 | AID 489028; in the data active means inhibition above about 40%
Full FLuc ctr: counter-screen for Mdm2/MdmX inhibitors: full-length luciferase. shares compounds with Mdm2 MdmX PPI. hit rate 77% among 6,200. inhibition, % at 8 µM. AID 504607. SaOS-2 full-length luciferase counterscreen, luminescence;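 active means mean inhibition at 8 µM reaching about 37%, which flags the compound as non-specific, limit read from the data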;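 further: p53-null SaOS-2 cells with luciferase driven by a doxycycline-inducible promoter; compound on cells about two nights before reading with doxycycline added after day one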
* marks the source's active call; other numbers are inactive results; ? = inconclusive; nt = not tested or not shown. Sampled rows, rich in hits. Any-hit rate of the full collection: about 4.7%.

SMILES | VIM-2 inhibitor | Mdm2 MdmX PPI | IMP-1 inh | aSyn 5UTR inh | Jurkat NFkB inh | 697 NFkB inh | Mdm2 MdmX conf | others
CN1C(=O)/C(=C/c2cn(CC(=O)N3CCCCC3)c3ccccc23)c2ccccc21 | 0 | 52* | 1 | 29 | -1 | 13 | 32
CCOc1ccccc1NC(=O)c1nc(S(=O)(=O)Cc2ccccc2)ncc1Cl | -1 | 97* | 0 | 51 | 23 | -119 | 97* | Full FLuc ctr=0
Cc1cc(/C=N/Nc2nc(N)ncc2[N+](=O)[O-])c(C)n1-c1ccccc1F | -2 | 74* | -2 | 73* | 36 | -86 | 84* | Full FLuc ctr=50*
CC1/C(=N/O)CC(c2ccccc2)NC1c1ccccc1 (configuration not stated) | -5 | -13 | -4 | 6 | 1 | -9 | nt
Cc1cc(N/N=C/c2ccccc2Cl)nc(NCc2ccccc2)n1 | -2 | 72* | -3 | -28 | 19 | 2 | 38
O=C(COC(=O)c1ccc(S(=O)(=O)N2CCOCC2)cc1)NCc1cccs1 | -1 | -2 | 1 | -1 | -2 | 0 | nt
N#Cc1ccc(NC(=O)C2=COCCO2)cc1 | nt | 17 | nt | nt | -21 | 4 | nt
CC(C)(C)c1ccc(CS(=O)(=O)CC2(O)CCN(C(=O)c3cccc(C(F)(F)F)c3)CC2)cc1 | -3 | 61* | -3 | -41 | 5 | -14 | 1
Cc1ccccc1C(=O)NCC(=O)NC1CC1 | nt | -4 | nt | nt | -13 | 11 | nt
Cc1ccc2nc3c(c(Nc4cccc(O)c4)c2c1)CCC3 | 9.4* | 60* | -2 | -11 | 47 | -32 | 34
COc1ccc(CCN2C(=O)CSC2c2ccc(OC)c(OC)c2)cc1OC (configuration not stated) | -2 | -41 | 0 | 1 | -4 | -19 | nt
CCOC(=O)c1cnc2c(C(=O)OC)cccc2c1NCCN1CCOCC1 | 0 | -30 | -3 | 12 | -15 | -27 | nt
CCCc1cc(-c2[nH]ncc2-c2ccc3c(c2)OCCCO3)c(O)cc1OC | -2 | nt | -2 | nt | nt | nt | nt
COc1ccc(Nc2nc(N)c([N+](=O)[O-])c(NC3CCCCC3)n2)cc1 | -1 | 70* | -2 | 62* | -3 | -1 | 12
O=C(Nc1nc(-c2cccc3ccccc23)cs1)c1ccc2c(c1)S(=O)(=O)c1ccccc1C2=O | -2 | 95* | -3 | -143 | -5 | -17 | 18
Cn1cc(C(=O)c2ccc(Cl)cc2Cl)cc1C(=O)N/N=C(\N)COc1ccc(Cl)cc1Cl | -5 | 67* | -3 | 65* | 18 | -12 | 41* | Full FLuc ctr=40*
COc1ccc(CC(C)CC(=O)Nc2ccc(OC)cc2)cc1 (configuration not stated) | 1 | 9 | -4 | 3 | -8 | -7 | nt
O=C(CN1C(=O)NC2(CCCCC2)C1=O)Nc1cc(C(F)(F)F)ccc1N1CCOCC1 | nt | 18 | nt | nt | -1 | 2 | nt
COc1cn(-c2ccccc2)nc1C(=O)NCc1ccc(C)cc1 | 0 | -6 | -1 | 18 | -19 | 5 | nt
CCN(CC)c1ccc(C(=O)OCC(=O)Nc2cc3oc4ccccc4c3cc2OC)cc1 | -1 | 51* | -2 | -10 | -18 | -5 | 26
O=c1cc(-c2ccccc2)nc2c(-c3ccccc3)c(C(F)(F)F)[nH]n12 | -3 | 17 | -2 | 0 | -19 | -6 | nt
COC(=O)c1c(NC(=O)c2cccnc2)sc(C(=O)N(C)C)c1C | 0 | -10 | -3 | -84 | 4 | 8 | nt
O=C(CN(c1cccc(Br)c1)S(=O)(=O)c1ccccc1)N/N=C/c1cc([N+](=O)[O-])ccc1O | nt | 52* | nt | 34 | 1 | -19 | 35
Cn1c2ccccc2c(=O)c2cc(C#CC3(O)CCCCC3)ccc21 | 3 | 69* | -5 | 77* | -81 | -152 | 53* | Full FLuc ctr=169*
Cn1c(=O)c(Sc2ccccc2)c(O)c2ccccc21 | 2 | -11 | 0 | 23 | 9 | 17 | nt
SMILES | VIM-2 inhibitor | Mdm2 MdmX PPI | IMP-1 inh | aSyn 5UTR inh | Jurkat NFkB inh | 697 NFkB inh | Mdm2 MdmX conf | others
CCNC(=O)C1CCCN(c2nc(C)cc(C)n2)C1 (configuration not stated) | 1 | 17 | -4 | 2 | -2 | 10 | nt
Oc1ccc(N=Nc2ccc(Br)cc2)c(O)c1 | -4 | 82* | -3 | -226 | -4 | -147 | 41* | Full FLuc ctr=98*
COc1ccc(CCC(=O)N2CCCC(Nc3ccc(C)c(C)c3)C2)cc1OC (configuration not stated) | -1 | 6 | -2 | -1 | -6 | -3 | nt
COc1ccc(OC)c2sc(NC(=O)CCSc3ccccc3)nc12 | -2 | 48 | -2 | 6 | -17 | 17 | nt
CCN1C(=O)CSc2ccc(C(=O)NC3CCCCC3)cc21 | -1 | -1 | -3 | 14 | 1 | 23 | nt
N#CCCN(C(=O)c1cc2c(s1)-c1ccccc1S(=O)(=O)C2)c1ccccc1 | -1 | 19 | 0 | -5 | -9 | -12 | nt
CCN(CC(=O)Nc1cc(S(=O)(=O)N2CCCCC2)ccc1C)Cc1ccccc1 | nt | 26 | nt | 13 | 12 | -8 | nt
CCOc1cc(NC(=O)c2ccccc2C)c(OCC)cc1NC(=O)C1=Cc2ccccc2OC1 | 1 | 62* | -2 | 53 | 21 | 17 | 16
CC[C@]12c3[nH]c4ccc(Cl)cc4c3CCN1C(=O)[C@@H](CC(=O)NC/C=C(\C)CCC=C(C)C)C[C@@H]2C(=O)N1CCN(C(=O)c2ccco2)CC1 | nt | 66* | nt | nt | nt | 8 | -11
CC1=[N+](C)c2ccc3ccccc3c2C1(C)C | -2 | 86* | -4 | 2 | 35 | -17 | 69* | Full FLuc ctr=28
COCCCNC(=O)CCN1N=C(c2ccccc2)CCC1=O | -3 | 15 | -2 | 8 | -21 | -2 | nt
Cn1cc([N+](=O)[O-])c(C(=O)Nc2ccc(-c3nc4ccccc4o3)cc2)n1 | -1 | 52* | -1 | 33 | -57 | -61 | 49* | Full FLuc ctr=43*
Cc1cc(=O)oc2cc(OCc3ccc(C(=O)OCC(=O)NC4CCS(=O)(=O)C4)cc3)ccc12 (configuration not stated) | 3 | 51* | 2 | -9 | 8 | 9 | 15
O=C(CCS(=O)(=O)c1ccccc1)Nc1nc2cc3c(cc2s1)OCO3 | -1 | 25 | -1 | -65 | 0 | -26 | nt
COc1cc2c(c(OC)c1OC)-c1ccc(NC(=O)c3ccc(F)cc3)c(=O)cc1[C@@H](NC(C)=O)CC2 | -2 | 62* | -2 | -26 | 44 | -1 | 52* | Full FLuc ctr=78*
CCOc1cc(NC(=O)C2CC2)c(OCC)cc1NC(=O)c1cc(OC)c(OC)c(OC)c1 | -1 | 62* | -3 | -9 | -5 | 25 | 13
O=C(NCCc1ccccc1)C(c1cccs1)N(C(=O)CCl)c1ccc(Cl)cc1 (configuration not stated) | -1 | 99* | -2 | -20 | 48 | 27 | 100* | Full FLuc ctr=52*
CC(C)C1Cc2c(sc3[nH]c(=S)n(Cc4ccccc4)c(=O)c23)CO1 (configuration not stated) | -5 | 53* | -2 | 28 | -15 | 3 | -5
Cc1ccc(C(C(=O)NCc2ccco2)N(C(=O)CNC(=O)c2cccs2)c2ccc(C)cc2C)cc1 (configuration not stated) | -2 | 59* | -2 | -34 | -27 | -6 | 4

High-throughput results: PubChem BioAssay, several laboratories
